The values that follow come from ChEMBL document CHEMBL5678799 (Biochem J, 2009).

The target in data set [1] is CDK2/Cyclin A2 (Homo sapiens) (UniProt P24941+P20248). The data set can be described thus: Inhibition of recombinant human N-terminal GST-tagged CDK2 (2 to 298 residues)/N-terminal GST-tagged Cyclin A2 (171 to 432 residues) expressed in Escherichia coli assessed as remaining activity at 1 uM using YSPTSPSYSPTSPSYSPTSPKKK as substrate incubated for 30 mins in presence of [gamma-33P]ATP by filter binding method relative to control. The procedure, abridged: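 Incubations ran robotically for 30 min at room temperature (21 °C) under linear conditions. Results are percent activity remaining versus controls without compound, as the mean of triplicates ± S.D.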

For data set [2], the target named is Tyrosine-protein kinase Lck (Homo sapiens) (UniProt P06239). In words: Inhibition of recombinant human N-terminal His6-tagged LCK (2 to 509 residues) expressed in baculovirus infected Sf21 cells assessed as remaining activity at 1 uM using KVEKIGEGTYGVVYK as substrate incubated for 30 mins in presence of [gamma-33P]ATP by filter binding method relative to control. The procedure, abridged:
(§1)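 Assays ran 30 min at 21 °C, robotically and in the linear range. Remaining activity is given relative to incubations lacking compound, as the average of triplicate determinations ± S.D.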

In data set [3] the target is Maternal embryonic leucine zipper kinase (Homo sapiens) (UniProt Q14680). The data set can be described thus: Inhibition of recombinant human N-terminal GST/C-terminal His6-tagged MELK (2 to 651 residues) expressed in Escherichia coli assessed as remaining activity at 1 uM using KKLNRTLSFAEPG as substrate incubated for 30 mins in presence of [gamma-33P]ATP by filter binding method relative to control. The procedure, abridged: (§2)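 Incubation was 30 min at room temperature (21 °C) under conditions linear with time and enzyme amount. Activity is reported as percent of control lacking compound, triplicate mean ± S.D.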
Sequence of Maternal embryonic leucine zipper kinase (Homo sapiens) (Q14680 whole entry, looked up, the tested form may be a part): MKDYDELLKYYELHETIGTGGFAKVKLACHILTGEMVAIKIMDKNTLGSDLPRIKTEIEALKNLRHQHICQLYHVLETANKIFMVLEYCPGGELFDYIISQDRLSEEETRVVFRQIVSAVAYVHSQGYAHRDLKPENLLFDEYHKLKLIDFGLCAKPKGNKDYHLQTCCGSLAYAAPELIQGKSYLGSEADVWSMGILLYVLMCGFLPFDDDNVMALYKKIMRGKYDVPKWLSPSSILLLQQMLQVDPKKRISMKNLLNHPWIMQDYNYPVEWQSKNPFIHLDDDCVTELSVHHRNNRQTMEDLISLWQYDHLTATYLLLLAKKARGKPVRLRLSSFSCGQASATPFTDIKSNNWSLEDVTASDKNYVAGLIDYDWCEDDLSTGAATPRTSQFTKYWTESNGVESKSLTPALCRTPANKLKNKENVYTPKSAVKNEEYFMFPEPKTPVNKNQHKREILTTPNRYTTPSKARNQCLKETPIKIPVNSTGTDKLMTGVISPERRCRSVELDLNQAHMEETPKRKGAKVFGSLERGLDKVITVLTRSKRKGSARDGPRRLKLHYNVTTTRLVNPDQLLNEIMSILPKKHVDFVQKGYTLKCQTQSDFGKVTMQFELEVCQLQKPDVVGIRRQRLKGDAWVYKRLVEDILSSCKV

Data set [4] addresses Myosin light chain kinase (Homo sapiens) (UniProt Q32MK0). In words: Inhibition of MLCK (unknown origin) assessed as remaining activity at 1 uM relative to control. The procedure, abridged: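 Profiling-centre panel assay performed robotically at 21 °C for 30 min, linear with time and enzyme. […] Values are percent of compound-free control activity, the mean of triplicates ± S.D.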

Data set [5] concerns the target MAP kinase-activated protein kinase 5 (Homo sapiens) (UniProt Q8IW41). The data set can be described thus: Inhibition of recombinant human His6-tagged PRAK (1 to 471 residues) expressed in baculovirus infected Sf21 cells assessed as remaining activity at 1 uM using phosphorylase b peptide as substrate incubated for 30 mins in presence of [gamma-33P]ATP by filter binding method relative to control. The procedure, abridged: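 Robotic radiometric panel assay, 30 min at room temperature (21 °C), with 10 mM magnesium acetate. […] Compound at 1 or 10 µM. Residual activity expressed relative to compound-free control; triplicate average ± S.D.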

Data set [6] concerns the target Ribosomal protein S6 kinase alpha-3 (Homo sapiens) (UniProt P51812). In words: Inhibition of recombinant human N-terminal His6-tagged RSK2 (2 to 740 residues) expressed in baculovirus infected Sf21 cells assessed as remaining activity at 1 uM using KKLNRTLSVA as substrate incubated for 30 mins in presence of [gamma-33P]ATP by filter binding method relative to control. The procedure, abridged: as §1

In data set [7] the target is Mitogen-activated protein kinase 15 (Homo sapiens) (UniProt Q8TD08). In words: Inhibition of recombinant human N-terminal His6-tagged ERK8 (2 to 544 residues) expressed in baculovirus infected Sf21 cells assessed as remaining activity at 10 uM using MBP as substrate incubated for 30 mins in presence of [gamma-33P]ATP by filter binding method relative to control. Put shortly:
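Radiometric kinase panel run robotically at room temperature (21 °C) for 30 min, linear in time and enzyme. […] Activity is expressed as percent of control without compound, from triplicate determinations ± S.D.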

Data set [8] has as its target Tyrosine-protein kinase Lck (Homo sapiens) (UniProt P06239). The data set can be described thus: Inhibition of recombinant human N-terminal His6-tagged LCK (2 to 509 residues) expressed in baculovirus infected Sf21 cells assessed as remaining activity at 10 uM using KVEKIGEGTYGVVYK as substrate incubated for 30 mins in presence of [gamma-33P]ATP by filter binding method relative to control. The procedure, abridged:
as §1

Data set [9] addresses Serine/threonine-protein kinase 3 (Homo sapiens) (UniProt Q13188). The data set can be described thus: Inhibition of recombinant human N-terminal GST-tagged MST2 (2 to 491 residues) expressed in baculovirus infected Sf21 cells assessed as remaining activity at 10 uM using MBP as substrate incubated for 30 mins in presence of [gamma-33P]ATP by filter binding method relative to control. Put shortly: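 Panel assays were run for 30 min at 21 °C, within the linear range for time and enzyme. […] Results are percent activity remaining relative to compound-free control, averaged from triplicate ± S.D.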

Data set [10] deals with Mitogen-activated protein kinase 14 (Homo sapiens) (UniProt Q16539). The data set can be described thus: Inhibition of recombinant human N-terminal GST-tagged P38alpha (1 to 360 residues) expressed in Escherichia coli assessed as remaining activity at 10 uM using MBP as substrate incubated for 30 mins in presence of [gamma-33P]ATP by filter binding method relative to control. The procedure, abridged: as §2
Sequence of Mitogen-activated protein kinase 14 (Homo sapiens) (Q16539 whole entry, the tested form may be a part): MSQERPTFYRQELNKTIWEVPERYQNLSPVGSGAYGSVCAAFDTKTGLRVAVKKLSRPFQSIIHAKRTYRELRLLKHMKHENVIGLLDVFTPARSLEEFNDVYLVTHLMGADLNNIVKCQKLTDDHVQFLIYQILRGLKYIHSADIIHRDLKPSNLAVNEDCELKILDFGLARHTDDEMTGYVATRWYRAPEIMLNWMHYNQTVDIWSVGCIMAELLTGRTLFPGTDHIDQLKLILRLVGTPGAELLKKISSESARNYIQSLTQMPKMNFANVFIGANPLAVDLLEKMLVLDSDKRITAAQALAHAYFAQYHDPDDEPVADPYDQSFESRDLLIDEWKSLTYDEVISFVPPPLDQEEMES

In data set [11] the target is Mitogen-activated protein kinase 13 (Homo sapiens) (UniProt O15264). In words: Inhibition of recombinant human GST-tagged P38delta (1 to 365 residues) expressed in Escherichia coli assessed as remaining activity at 10 uM using MBP as substrate incubated for 30 mins in presence of [gamma-33P]ATP by filter binding method relative to control. The procedure, abridged:
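Kinase panel run robotically at 21 °C for 30 min, linear in time and enzyme. […] Compound tested at 1 or 10 µM. Activity given as percentage of incubations without compound, mean of triplicates ± S.D.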

For data set [12], the target named is Proto-oncogene tyrosine-protein kinase Src (Homo sapiens) (UniProt P12931). The data set can be described thus: Inhibition of recombinant human N-terminal His6-tagged SRC (1 to 536 residues) expressed in baculovirus infected Sf21 cells assessed as remaining activity at 10 uM using KVEKIGEGTYGVVYK as substrate incubated for 30 mins in presence of [gamma-33P]ATP by filter binding assay relative to control.
Sequence of Proto-oncogene tyrosine-protein kinase Src (Homo sapiens) (P12931 2-536 limits assumed): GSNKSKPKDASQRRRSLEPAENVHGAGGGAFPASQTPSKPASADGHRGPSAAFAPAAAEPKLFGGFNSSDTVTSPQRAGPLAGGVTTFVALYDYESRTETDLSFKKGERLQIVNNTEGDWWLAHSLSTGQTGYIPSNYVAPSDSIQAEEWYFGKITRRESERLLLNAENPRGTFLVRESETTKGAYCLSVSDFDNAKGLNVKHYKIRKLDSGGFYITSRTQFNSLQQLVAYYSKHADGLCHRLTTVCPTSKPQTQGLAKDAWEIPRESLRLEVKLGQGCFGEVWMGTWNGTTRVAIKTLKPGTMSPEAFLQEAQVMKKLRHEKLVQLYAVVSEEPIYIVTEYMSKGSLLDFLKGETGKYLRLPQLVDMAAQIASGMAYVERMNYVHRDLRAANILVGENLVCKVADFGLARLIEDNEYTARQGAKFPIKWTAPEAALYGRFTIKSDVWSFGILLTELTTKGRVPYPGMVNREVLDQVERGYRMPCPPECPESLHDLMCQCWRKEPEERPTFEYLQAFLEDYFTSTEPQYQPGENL

Data set [13] concerns the target Mitogen-activated protein kinase; ERK1/ERK2 (Homo sapiens) (UniProt P27361+P28482). The data set can be described thus: Inhibition of ERK1/2 in serum starved/PMA-stimulated HEK293 cells assessed as reduction in RSK phosphorylation at T573 residues at 1 uM incubated for 30 mins by immunoblot analysis. The data set is classed as cell-based. For orientation: In western blotting, separated proteins are transferred to a membrane and probed.

Data set [14] relates to MEF. The data set can be described thus: Induction of cell cycle arrest in MEF cells assessed as accumulation at G2 phase at 3 uM incubated for 1 to 3 days by propidium iodide staining based flow cytometric analysis (reference value: 15.4 +/- 2.04%). Particulars: mouse, time 1-3 day. The data set is classed as toxicity. Background: A flow cytometer gives signals particle by particle.

In data set [15] the test system is MEF. In words: Induction of cell cycle arrest in mLST8 knockout MEF cells assessed as accumulation at G1 phase at 3 uM incubated for 1 to 3 days by propidium iodide staining based flow cytometric analysis (reference value: 22.2 +/- 0.59%). The data set is classed as toxicity. Particulars: mouse, time 1-3 day.
A further data set deals with mTORC2 (Homo sapiens) (UniProt P42345+Q6R327+Q9BVC4+Q9BPZ7). Particulars: HEK293, dose 30-1000 nM, time 30.0 min.

Active and inactive are the calls of the source. No cut-off for these calls is given here.

Sequence of Tyrosine-protein kinase Lck (Homo sapiens) (P06239 2-509 limits assumed): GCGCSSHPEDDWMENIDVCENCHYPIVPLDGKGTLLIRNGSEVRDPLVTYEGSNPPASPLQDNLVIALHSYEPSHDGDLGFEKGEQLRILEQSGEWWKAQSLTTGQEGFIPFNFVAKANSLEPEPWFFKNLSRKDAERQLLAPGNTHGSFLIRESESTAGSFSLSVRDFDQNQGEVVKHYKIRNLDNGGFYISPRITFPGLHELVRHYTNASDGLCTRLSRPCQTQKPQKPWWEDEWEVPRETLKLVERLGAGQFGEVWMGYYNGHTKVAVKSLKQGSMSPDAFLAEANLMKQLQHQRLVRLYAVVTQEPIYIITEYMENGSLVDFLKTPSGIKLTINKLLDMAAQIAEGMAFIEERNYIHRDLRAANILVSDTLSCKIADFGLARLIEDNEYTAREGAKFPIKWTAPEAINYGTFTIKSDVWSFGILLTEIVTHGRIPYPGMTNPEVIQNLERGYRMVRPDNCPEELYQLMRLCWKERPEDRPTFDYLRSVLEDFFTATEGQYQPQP
Sequence of Myosin light chain kinase (Homo sapiens) (Q32MK0 whole entry): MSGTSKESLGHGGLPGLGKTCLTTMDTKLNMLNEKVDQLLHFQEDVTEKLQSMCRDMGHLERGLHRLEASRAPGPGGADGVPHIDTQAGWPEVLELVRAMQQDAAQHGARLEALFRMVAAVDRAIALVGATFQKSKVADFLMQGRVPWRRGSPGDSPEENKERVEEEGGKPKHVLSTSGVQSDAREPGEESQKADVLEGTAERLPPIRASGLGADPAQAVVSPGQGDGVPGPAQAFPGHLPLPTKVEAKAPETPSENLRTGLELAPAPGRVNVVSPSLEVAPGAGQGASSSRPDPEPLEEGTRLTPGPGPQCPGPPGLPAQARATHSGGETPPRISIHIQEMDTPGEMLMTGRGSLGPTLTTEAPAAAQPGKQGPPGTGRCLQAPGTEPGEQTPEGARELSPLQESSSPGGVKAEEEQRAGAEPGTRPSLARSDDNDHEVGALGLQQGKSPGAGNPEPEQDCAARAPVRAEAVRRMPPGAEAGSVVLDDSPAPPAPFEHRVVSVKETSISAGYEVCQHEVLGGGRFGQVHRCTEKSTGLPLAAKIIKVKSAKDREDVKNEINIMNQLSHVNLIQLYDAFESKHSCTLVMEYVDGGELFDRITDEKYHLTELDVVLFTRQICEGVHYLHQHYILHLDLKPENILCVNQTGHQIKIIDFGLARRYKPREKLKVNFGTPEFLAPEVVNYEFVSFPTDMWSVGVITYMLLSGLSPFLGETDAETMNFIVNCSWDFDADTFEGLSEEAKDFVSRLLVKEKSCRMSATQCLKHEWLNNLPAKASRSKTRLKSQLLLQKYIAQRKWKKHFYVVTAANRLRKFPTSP
Sequence of MAP kinase-activated protein kinase 5 (Homo sapiens) (Q8IW41 whole entry, the tested form may be a part): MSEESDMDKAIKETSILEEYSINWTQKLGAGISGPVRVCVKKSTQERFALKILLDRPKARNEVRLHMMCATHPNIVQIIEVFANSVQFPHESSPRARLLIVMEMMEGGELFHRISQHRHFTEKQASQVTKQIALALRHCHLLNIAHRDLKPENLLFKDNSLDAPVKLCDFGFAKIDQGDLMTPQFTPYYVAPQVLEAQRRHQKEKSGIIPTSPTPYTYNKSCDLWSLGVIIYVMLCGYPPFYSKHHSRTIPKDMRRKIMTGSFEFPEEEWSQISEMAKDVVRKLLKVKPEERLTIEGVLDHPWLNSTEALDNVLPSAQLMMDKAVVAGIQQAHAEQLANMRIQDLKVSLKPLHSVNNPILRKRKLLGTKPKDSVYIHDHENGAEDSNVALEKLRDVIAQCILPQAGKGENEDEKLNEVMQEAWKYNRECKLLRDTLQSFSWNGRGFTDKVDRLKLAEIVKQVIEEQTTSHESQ
Sequence of Mitogen-activated protein kinase 13 (Homo sapiens) (O15264 whole entry, the tested form may be a part): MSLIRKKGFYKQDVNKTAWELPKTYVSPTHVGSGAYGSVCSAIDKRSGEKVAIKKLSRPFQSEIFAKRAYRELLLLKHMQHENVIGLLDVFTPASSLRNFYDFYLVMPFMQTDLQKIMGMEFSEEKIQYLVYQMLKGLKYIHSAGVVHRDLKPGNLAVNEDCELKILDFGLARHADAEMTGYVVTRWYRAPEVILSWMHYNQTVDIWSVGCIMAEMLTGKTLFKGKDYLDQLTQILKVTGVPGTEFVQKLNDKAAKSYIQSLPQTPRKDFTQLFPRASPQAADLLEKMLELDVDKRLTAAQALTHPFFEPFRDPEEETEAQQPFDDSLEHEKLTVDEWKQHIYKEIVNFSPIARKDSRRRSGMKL
Sequence of Ribosomal protein S6 kinase alpha-3 (Homo sapiens) (P51812 whole entry, the tested form may be a part): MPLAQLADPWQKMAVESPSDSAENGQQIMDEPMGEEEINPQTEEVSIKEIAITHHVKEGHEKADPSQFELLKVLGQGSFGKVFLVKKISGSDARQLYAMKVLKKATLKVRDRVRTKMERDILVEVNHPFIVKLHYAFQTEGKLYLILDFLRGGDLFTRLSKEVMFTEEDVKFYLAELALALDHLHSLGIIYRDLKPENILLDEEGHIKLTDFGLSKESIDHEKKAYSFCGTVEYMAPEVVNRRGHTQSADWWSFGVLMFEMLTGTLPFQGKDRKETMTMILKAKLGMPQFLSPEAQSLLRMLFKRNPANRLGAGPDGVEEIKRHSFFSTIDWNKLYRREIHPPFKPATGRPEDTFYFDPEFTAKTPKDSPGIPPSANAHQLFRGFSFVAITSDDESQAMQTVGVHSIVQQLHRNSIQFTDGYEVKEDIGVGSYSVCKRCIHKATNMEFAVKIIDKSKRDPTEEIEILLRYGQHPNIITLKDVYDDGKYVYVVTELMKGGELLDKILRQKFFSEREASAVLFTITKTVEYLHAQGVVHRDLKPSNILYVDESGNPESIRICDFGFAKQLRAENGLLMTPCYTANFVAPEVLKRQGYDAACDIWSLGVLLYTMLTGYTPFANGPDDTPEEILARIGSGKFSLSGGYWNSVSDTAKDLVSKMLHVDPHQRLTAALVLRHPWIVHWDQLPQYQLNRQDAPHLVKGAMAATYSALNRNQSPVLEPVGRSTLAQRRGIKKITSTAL
Sequence of Serine/threonine-protein kinase 3 (Homo sapiens) (Q13188 whole entry, the tested form may be a part): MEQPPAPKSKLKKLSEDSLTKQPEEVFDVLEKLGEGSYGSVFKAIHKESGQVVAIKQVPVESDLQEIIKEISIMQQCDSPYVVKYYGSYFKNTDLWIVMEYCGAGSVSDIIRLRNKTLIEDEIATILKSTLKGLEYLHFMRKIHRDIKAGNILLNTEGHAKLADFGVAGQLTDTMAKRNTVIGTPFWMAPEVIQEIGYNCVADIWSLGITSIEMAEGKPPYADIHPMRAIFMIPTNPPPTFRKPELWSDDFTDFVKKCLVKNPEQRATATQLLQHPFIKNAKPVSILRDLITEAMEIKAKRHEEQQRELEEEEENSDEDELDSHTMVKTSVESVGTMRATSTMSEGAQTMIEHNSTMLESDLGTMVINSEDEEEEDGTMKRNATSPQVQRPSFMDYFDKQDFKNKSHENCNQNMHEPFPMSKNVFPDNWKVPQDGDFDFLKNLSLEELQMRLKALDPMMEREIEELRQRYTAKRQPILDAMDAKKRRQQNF

As for `COc1ccc(-c2ccc3c(N4CCOCC4)nc(N4C[C@@H](C)O[C@@H](C)C4)nc3n2)cc1CO` [Ku-0063794], the Activity in data set [1] was determined as 89%; in data set [2] it was 69%; in data set [3], 91%; in [4] it was 82%; in [5] it was 67%; in data set [6], 103%. Also, the Activity was found to be 92% in data set [7]; 104% in [8]; 102% in data set [9]; 96% in data set [10]; 87% in data set [11]; 86% in [12]. In addition, the Activity in the data set with MEF [14] worked out at 9.4%; in the data set with MEF [15], 47.3%. The inhibition result in data set [13] is “inactive”. Further, on mTORC2 (Homo sapiens), the inhibition result was “Dose-Dependent Effect”.
